# Experimental data published in ChEMBL document CHEMBL1153325, “Morpholine containing CB2 selective agonists” (Bioorg Med Chem Lett, 2009).
# Activity calls are given as the source filed them. The rule behind the calls is not given here.
# Key:
# Homo sapiens = species: Homo sapiens; assay: Selectivity ratio of EC50 for human CB1 receptor to EC50 for human CB2 receptor
# Method in brief: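 Inhibition is normalised to 200 nM CP-55940. EC50 from a four-parameter logistic fit. Each compound tested in triplicate, at least three times.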
# Cannabinoid receptor 2 [1] = target: T1, Cannabinoid receptor 2 (Homo sapiens, UniProt P34972); assay: Agonist activity at human CB2 receptor expressed in CHO cells assessed as inhibition of forskolin-induced cAMP release; type: functional, cell-based
# Method in brief: (§1)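 CHO cells stably expressing human CB2, 5000 cells/well, incubated overnight at 37 °C. Compounds added in stimulation buffer with 1 mM IBMX, 0.25% BSA and forskolin, 30 min at 37 °C. cAMP read after lysis with a commercial kit. 100% is set by forskolin-stimulated cAMP versus the level under 200 nM CP-55940. Efficacy is relative to CP-55940, which is run twice per plate. EC50 from a four-parameter logistic fit. Each compound tested in triplicate, at least three times; mean reported.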
# Cannabinoid receptor 2 [2] = target: T1, Cannabinoid receptor 2; assay: Agonist activity at human CB2 receptor expressed in CHO cells assessed as inhibition of forskolin-induced cAMP release relative to CP-55940; type: functional, cell-based; method in brief: as §1
# Mus musculus [3] = assay: Antiinflammatory activity in BALB/c mouse assessed as inhibition of zymosan-induced paw edema at 30 mg/kg, po administered 60 mins before zymosan challenge measured after 3 hrs relative to control; type: functional; set-up: scale not given: the % may be the effect or the level left
# Method in brief: (§2)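 Male Balb/c mice, 6–10 weeks old. Compound given orally in 95% PEG400/5% Tween 80 about 60 min before 0.5% zymosan in 0.9% saline, injected dorsal metatarsally into each hind paw. Paw volume measured by water plethysmometry before challenge and 3 h after. Inhibition of swelling is relative to vehicle-dosed mice, six per group.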
# Cannabinoid receptor 2 [4] = target: T1, Cannabinoid receptor 2; assay: Displacement of [3H]CP-55940 form human CB2 receptor transfected in HEK cells; type: cell-based, HEK293
# Method in brief: (§3)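 Compounds tested at 1×10^-5 to 1×10^-10 M. Competition with [³H]-CP55940 or [³H]-Win55212 at 4 nM final. IC50 is 50% inhibition of specific binding, from a four-parameter logistic fit.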
# Cannabinoid receptor 2 [5] = target: T1, Cannabinoid receptor 2; assay: Displacement of [3H]Win55212 form human CB2 receptor transfected in HEK cells; type: cell-based, HEK293; method in brief: as §3
# Mus musculus [6] = assay: Antiinflammatory activity in BALB/c mouse assessed as inhibition of zymosan-induced paw edema at 100 mg/kg, po administered 60 mins before zymosan challenge measured after 3 hrs relative to control; type: functional; set-up: scale not given: the % may be the effect or the level left; method in brief: as §2
# Cannabinoid receptor 2 [7] = target: T1, Cannabinoid receptor 2; assay: Displacement of [3H]CP-55940 form human CB2 receptor transfected in HEK cells at 50 nM; type: cell-based; details: HEK293
# Cannabinoid receptor 2 [8] = target: T1, Cannabinoid receptor 2; assay: Inverse agonist activity at human CB2 receptor expressed in CHO cells assessed as change in forskolin-induced cAMP release; type: functional, cell-based; details: filed as inverse agonist; method in brief: as §1
# T1 sequence (P34972 whole entry): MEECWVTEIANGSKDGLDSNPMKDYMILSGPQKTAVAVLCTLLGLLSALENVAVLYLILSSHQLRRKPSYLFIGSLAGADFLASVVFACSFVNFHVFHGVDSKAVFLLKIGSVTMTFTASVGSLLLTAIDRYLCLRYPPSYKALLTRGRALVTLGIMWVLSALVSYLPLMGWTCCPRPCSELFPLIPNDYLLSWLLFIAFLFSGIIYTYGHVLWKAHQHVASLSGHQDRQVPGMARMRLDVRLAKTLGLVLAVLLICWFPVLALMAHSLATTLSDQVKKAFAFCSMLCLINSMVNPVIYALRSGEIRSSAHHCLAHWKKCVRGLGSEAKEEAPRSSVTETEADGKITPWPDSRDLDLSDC
smiles,measurement,setting,value
FC(F)(F)c1ccccc1-c1ccc(CN2CCCC(c3ccccc3)C2)cc1 (racemic),Ratio EC50,Homo sapiens,195
same,EC50,Cannabinoid receptor 2 [1],30 nM
same,Efficacy,Cannabinoid receptor 2 [2],57%
Clc1cccc(-c2ccc(CN3CCO[C@@H](c4ccccc4)C3)cc2)c1Cl,Activity,Mus musculus [3],54%
same,Ki,Cannabinoid receptor 2 [4],312 nM
same,Ki,Cannabinoid receptor 2 [5],104 nM
same,Ratio EC50,Homo sapiens,960
same,EC50,Cannabinoid receptor 2 [1],6 nM
same,Efficacy,Cannabinoid receptor 2 [2],77%
Clc1ccc(Nc2ccc(CN3CCO[C@@H](c4ccccc4)C3)cn2)cc1,Ratio EC50,Homo sapiens,> 670
same,EC50,Cannabinoid receptor 2 [1],30 nM
same,Efficacy,Cannabinoid receptor 2 [2],80%
Cc1ccc(Nc2ccc(CN3CCO[C@@H](c4ccccc4)C3)cn2)cc1,Ratio EC50,Homo sapiens,> 200
same,EC50,Cannabinoid receptor 2 [1],100 nM
same,Efficacy,Cannabinoid receptor 2 [2],80%
Cc1ccc(Cl)c(-c2ccc(CN3CCO[C@@H](c4ccccc4)C3)cc2)c1,Ratio EC50,Homo sapiens,781
same,EC50,Cannabinoid receptor 2 [1],3 nM
same,Efficacy,Cannabinoid receptor 2 [2],73%
c1ccc(Nc2ccc(CN3CCO[C@@H](c4ccccc4)C3)cc2)cc1,Ratio EC50,Homo sapiens,> 30
same,EC50,Cannabinoid receptor 2 [1],615 nM
same,Efficacy,Cannabinoid receptor 2 [2],60%
Clc1ccccc1-c1ccc(CN2CCO[C@@H](c3ccccc3)C2)cc1,Ratio EC50,Homo sapiens,306
same,EC50,Cannabinoid receptor 2 [1],25 nM
same,Efficacy,Cannabinoid receptor 2 [2],51%
Clc1ccc(Nc2ccc(CN3CCO[C@@H](c4ccccc4)C3)cn2)c(Cl)c1,Ki,Cannabinoid receptor 2 [4],> 10000 nM
same,Ki,Cannabinoid receptor 2 [5],2650 nM
same,Activity,Mus musculus [6],85%
same,Ratio EC50,Homo sapiens,> 2000
same,EC50,Cannabinoid receptor 2 [1],10 nM
same,Efficacy,Cannabinoid receptor 2 [2],100%
CN(Cc1ccc(-c2ccccc2C(F)(F)F)cc1)CC(O)c1ccccc1 (racemic),Activity,Cannabinoid receptor 2 [7],Active
same,Ratio EC50,Homo sapiens,120
same,EC50,Cannabinoid receptor 2 [1],2 nM
same,Efficacy,Cannabinoid receptor 2 [2],95%
CN(C)c1ccc(Nc2ccc(CN3CCO[C@@H](c4ccccc4)C3)cn2)cc1,EC50,Cannabinoid receptor 2 [1],> 20000 nM
Clc1cccc(Nc2ccc(CN3CCO[C@@H](c4ccccc4)C3)cn2)c1,Ratio EC50,Homo sapiens,> 100
same,EC50,Cannabinoid receptor 2 [1],200 nM
same,Efficacy,Cannabinoid receptor 2 [2],80%
Clc1cccc(Nc2ccc(CN3CCO[C@@H](c4ccccc4)C3)cn2)c1Cl,Ratio EC50,Homo sapiens,> 10
same,EC50,Cannabinoid receptor 2 [1],1600 nM
same,Efficacy,Cannabinoid receptor 2 [2],70%
FC(F)(F)c1ccccc1-c1ccc(CN2CCO[C@H](c3ccccc3)C2)cc1,Activity,Cannabinoid receptor 2 [8],Inverse agonist
N#Cc1ccccc1-c1ccc(CN2CCO[C@@H](c3ccccc3)C2)cc1,Ratio EC50,Homo sapiens,715
same,EC50,Cannabinoid receptor 2 [1],3 nM
same,Efficacy,Cannabinoid receptor 2 [2],56%
CC(C)c1ccc(Nc2ccc(CN3CCO[C@@H](c4ccccc4)C3)cn2)cc1,EC50,Cannabinoid receptor 2 [1],> 20000 nM
Clc1ccccc1Nc1ccc(CN2CCO[C@@H](c3ccccc3)C2)cn1,Ratio EC50,Homo sapiens,250
same,EC50,Cannabinoid receptor 2 [1],30 nM
same,Efficacy,Cannabinoid receptor 2 [2],80%
c1ccc(Nc2ccc(CN3CCO[C@@H](c4ccccc4)C3)cn2)cc1,Ratio EC50,Homo sapiens,> 150
same,EC50,Cannabinoid receptor 2 [1],140 nM
same,Efficacy,Cannabinoid receptor 2 [2],70%
c1ccc(Oc2ccc(CN3CCO[C@@H](c4ccccc4)C3)cc2)cc1,EC50,Cannabinoid receptor 2 [1],15000 nM
same,Efficacy,Cannabinoid receptor 2 [2],100%
FC(F)(F)c1ccccc1-c1ccc(CN2CCO[C@@H](c3ccccc3)C2)cc1,Ratio EC50,Homo sapiens,250
same,EC50,Cannabinoid receptor 2 [1],40 nM
same,Efficacy,Cannabinoid receptor 2 [2],50%
O=C(NCC1CCOCC1)c1cnc(Nc2ccc(Cl)cc2Cl)nc1C(F)(F)F [GW842166X],Ki,Cannabinoid receptor 2 [4],> 5000 nM
same,Ki,Cannabinoid receptor 2 [5],> 10000 nM
same,Ratio EC50,Homo sapiens,> 60
same,EC50,Cannabinoid receptor 2 [1],350 nM
same,Efficacy,Cannabinoid receptor 2 [2],90%
FC(F)(F)c1ccccc1-c1ccc(CN2CCOC(c3ccccc3)C2)cc1 (racemic),Ratio EC50,Homo sapiens,> 60
same,EC50,Cannabinoid receptor 2 [1],330 nM
same,Efficacy,Cannabinoid receptor 2 [2],50%
Fc1ccc(Nc2ccc(CN3CCO[C@@H](c4ccccc4)C3)cn2)cc1,EC50,Cannabinoid receptor 2 [1],35 nM
same,Efficacy,Cannabinoid receptor 2 [2],70%
c1ccc(-c2ccc(Nc3ccc(CN4CCO[C@@H](c5ccccc5)C4)cn3)cc2)cc1,EC50,Cannabinoid receptor 2 [1],> 20000 nM
Clc1ccc(Nc2ccc(CN3CCO[C@@H](c4ccccc4)C3)cn2)cc1Cl,Ratio EC50,Homo sapiens,> 400
same,EC50,Cannabinoid receptor 2 [1],50 nM
same,Efficacy,Cannabinoid receptor 2 [2],80%
COc1ccc(Nc2ccc(CN3CCO[C@@H](c4ccccc4)C3)cn2)cc1,Ratio EC50,Homo sapiens,> 310
same,EC50,Cannabinoid receptor 2 [1],65 nM
same,Efficacy,Cannabinoid receptor 2 [2],90%
